From PubChem BioAssay AID588484 (The Scripps Research Institute Molecular Screening Center, 2011)
Calls of active or inactive are those of the source.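 Rule for the calls: active = IC50 of 1 µM or lower against any of the four tested PAD enzyme isoforms; inactive = the rest, IC50 above 1 µM everywhere.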

Columns and labels:
Test in all cases: PAD1-4 inhibitor IC50 determination, late-stage follow-up, selectivity assay for PAD4 inhibitor project, biochemical, colorimetric, BAEE substrate, recombinant PAD1-4 (AID 588484)
[1] = biological target: Protein-arginine deiminase type-1 (Homo sapiens) (UniProt Q9ULC6); details: recombinant PAD1-4, BAEE citrullination, colorimetric absorbance; PAD1
Outline: (§1)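 material = recombinant PAD2, PAD3 or PAD4 | medium = Tris pH 7.6, CaCl2, DTT | incubation = 15 min pre-incubation (37 °C), 15 min reaction | signal = colorimetric citrulline measurement by absorbance at 540 nm | measure = IC50 from fitted concentration–activity curve | repeats = duplicates per concentration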

[2] = biological target: Protein-arginine deiminase type-2 (Homo sapiens) (UniProt Q9Y2J8); details: recombinant PAD1-4, BAEE citrullination, colorimetric absorbance; PAD2
Outline: as §1

[3] = biological target: Protein-arginine deiminase type-3 (Homo sapiens) (UniProt Q9ULW8); details: recombinant PAD1-4, BAEE citrullination, colorimetric absorbance; PAD3
Outline: as §1

[4] = biological target: Protein-arginine deiminase type-4 (Homo sapiens) (UniProt Q9UM07); details: recombinant PAD1-4, BAEE citrullination, colorimetric absorbance; PAD4
Outline: as §1

Measured: IC50

Chain of Protein-arginine deiminase type-1 (Homo sapiens) (Q9ULC6 whole entry, looked up): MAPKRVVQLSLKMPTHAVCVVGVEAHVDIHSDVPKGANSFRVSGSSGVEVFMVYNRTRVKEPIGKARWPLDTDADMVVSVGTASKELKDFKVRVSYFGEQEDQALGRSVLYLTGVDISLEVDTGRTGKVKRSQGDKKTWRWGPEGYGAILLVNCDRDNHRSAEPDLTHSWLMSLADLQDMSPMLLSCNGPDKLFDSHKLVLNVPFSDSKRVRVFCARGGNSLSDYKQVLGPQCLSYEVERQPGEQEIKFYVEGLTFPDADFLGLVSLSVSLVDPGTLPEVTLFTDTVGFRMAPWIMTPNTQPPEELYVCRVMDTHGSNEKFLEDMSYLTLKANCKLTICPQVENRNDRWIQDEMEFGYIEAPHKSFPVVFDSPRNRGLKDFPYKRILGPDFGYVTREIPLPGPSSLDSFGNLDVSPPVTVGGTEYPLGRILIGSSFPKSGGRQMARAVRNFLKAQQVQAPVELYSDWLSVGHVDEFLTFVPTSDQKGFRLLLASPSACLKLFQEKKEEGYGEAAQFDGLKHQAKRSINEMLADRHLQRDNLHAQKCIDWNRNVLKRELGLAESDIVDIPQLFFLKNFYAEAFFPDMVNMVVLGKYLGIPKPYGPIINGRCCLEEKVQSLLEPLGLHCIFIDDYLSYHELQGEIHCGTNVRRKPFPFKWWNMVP
Chain of Protein-arginine deiminase type-3 (Homo sapiens) (Q9ULW8 whole entry, looked up): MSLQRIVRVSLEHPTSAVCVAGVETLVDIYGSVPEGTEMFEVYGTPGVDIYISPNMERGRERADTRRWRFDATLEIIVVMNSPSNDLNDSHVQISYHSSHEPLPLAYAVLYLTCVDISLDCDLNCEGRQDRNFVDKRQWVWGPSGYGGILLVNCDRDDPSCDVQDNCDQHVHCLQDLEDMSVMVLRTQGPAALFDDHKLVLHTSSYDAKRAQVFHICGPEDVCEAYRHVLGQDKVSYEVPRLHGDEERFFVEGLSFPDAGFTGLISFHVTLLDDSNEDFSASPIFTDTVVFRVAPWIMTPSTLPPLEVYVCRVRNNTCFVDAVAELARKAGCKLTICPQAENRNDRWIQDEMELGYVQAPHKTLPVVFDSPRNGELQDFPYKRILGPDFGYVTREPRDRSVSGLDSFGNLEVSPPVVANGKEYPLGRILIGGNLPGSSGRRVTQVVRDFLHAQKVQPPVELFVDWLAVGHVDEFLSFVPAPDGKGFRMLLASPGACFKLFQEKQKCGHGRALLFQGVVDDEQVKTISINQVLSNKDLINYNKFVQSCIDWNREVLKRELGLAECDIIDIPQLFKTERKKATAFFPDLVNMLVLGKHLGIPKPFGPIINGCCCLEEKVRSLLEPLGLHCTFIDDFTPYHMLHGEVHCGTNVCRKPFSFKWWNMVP
Chain of Protein-arginine deiminase type-4 (Homo sapiens) (Q9UM07 whole entry, looked up): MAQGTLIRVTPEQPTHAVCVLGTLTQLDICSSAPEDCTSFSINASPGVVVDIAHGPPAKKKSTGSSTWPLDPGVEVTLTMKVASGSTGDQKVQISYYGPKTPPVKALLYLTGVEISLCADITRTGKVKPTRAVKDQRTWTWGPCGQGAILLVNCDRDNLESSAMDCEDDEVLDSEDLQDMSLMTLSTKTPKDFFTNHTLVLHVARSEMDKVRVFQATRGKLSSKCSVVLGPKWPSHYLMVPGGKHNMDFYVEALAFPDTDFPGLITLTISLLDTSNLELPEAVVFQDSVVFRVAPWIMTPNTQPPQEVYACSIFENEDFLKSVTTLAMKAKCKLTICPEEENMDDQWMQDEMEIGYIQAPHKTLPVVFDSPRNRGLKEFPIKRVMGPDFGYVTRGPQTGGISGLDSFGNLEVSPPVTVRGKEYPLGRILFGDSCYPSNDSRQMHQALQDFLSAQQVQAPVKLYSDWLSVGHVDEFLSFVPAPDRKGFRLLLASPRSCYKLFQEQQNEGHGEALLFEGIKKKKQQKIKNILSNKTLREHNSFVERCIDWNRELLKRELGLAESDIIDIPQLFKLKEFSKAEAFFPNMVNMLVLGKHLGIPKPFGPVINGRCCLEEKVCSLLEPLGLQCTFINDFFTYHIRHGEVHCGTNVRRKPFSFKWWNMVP
Chain of Protein-arginine deiminase type-2 (Homo sapiens) (Q9Y2J8 whole entry, looked up): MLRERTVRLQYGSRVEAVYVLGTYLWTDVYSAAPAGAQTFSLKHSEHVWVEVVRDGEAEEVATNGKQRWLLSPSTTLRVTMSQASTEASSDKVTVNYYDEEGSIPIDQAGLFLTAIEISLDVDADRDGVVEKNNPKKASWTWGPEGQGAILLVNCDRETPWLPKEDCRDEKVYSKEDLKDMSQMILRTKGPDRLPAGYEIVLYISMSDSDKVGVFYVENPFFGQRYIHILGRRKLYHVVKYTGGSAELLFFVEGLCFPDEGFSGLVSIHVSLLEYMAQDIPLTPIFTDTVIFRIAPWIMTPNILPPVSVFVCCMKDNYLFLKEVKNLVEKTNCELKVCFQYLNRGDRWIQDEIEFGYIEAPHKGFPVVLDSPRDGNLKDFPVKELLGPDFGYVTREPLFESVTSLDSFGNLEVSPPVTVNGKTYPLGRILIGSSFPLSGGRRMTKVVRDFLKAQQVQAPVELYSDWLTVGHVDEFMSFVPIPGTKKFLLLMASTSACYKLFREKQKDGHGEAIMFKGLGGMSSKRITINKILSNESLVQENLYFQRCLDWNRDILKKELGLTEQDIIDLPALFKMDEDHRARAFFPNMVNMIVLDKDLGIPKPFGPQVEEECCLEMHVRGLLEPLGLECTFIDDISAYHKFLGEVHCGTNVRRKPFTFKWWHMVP

COC1=C(Br)C(=O)c2ncccc2C1=O
inactive: [1] | [2] | [3] | [4]
